Test results as given in ChEMBL document CHEMBL1124252, “Structure-activity relationships in 1,4-benzodioxan-related compounds. Investigation on the role of the dehydrodioxane ring on alpha 1-adrenoreceptor blocking activity” (J Med Chem, 1988).

How the values were obtained:
[1] = biological target: Adrenergic receptor alpha (Rattus norvegicus) (UniProt P15823+P23944+P43140+P22086+P19328+P22909); test: The alpha-1/alpha-2 selectivity ratio is the antilog of the difference between pA2 values at alpha-1 and alpha-2 adrenoceptors
[2] = biological target: T1, Adrenergic receptor alpha-2 (Rattus norvegicus, UniProt P22086+P19328+P22909); test: Alpha-2 adrenergic receptor blocking activity against clonidine-induced depression of the twitch response in prostatic portion of rat vas deferens; format: tissue-based
T1 sequence (P22086 whole entry): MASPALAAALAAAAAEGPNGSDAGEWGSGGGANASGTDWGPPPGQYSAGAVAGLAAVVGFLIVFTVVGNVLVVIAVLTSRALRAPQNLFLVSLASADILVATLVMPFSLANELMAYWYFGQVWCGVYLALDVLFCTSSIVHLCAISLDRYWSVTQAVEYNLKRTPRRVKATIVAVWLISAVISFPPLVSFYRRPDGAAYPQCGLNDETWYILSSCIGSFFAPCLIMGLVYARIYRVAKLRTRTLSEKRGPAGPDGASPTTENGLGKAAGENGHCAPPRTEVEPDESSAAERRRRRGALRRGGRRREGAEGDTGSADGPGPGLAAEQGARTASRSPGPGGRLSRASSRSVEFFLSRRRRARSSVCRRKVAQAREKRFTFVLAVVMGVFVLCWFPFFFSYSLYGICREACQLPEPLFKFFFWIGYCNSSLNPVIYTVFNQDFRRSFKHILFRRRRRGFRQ
T1 sequence (P19328 whole entry): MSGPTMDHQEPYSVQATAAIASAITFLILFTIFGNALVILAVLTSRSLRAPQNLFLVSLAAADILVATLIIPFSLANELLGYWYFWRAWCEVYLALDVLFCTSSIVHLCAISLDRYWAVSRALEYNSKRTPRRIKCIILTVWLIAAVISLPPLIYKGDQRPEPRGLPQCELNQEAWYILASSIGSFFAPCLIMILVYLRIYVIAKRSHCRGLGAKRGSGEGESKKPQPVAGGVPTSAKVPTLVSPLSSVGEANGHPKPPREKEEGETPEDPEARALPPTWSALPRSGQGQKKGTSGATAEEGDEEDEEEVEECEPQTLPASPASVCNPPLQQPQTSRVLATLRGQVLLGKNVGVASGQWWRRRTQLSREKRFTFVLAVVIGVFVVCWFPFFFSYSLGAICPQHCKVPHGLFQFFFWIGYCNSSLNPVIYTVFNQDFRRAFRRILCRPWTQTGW
T1 sequence (P22909 whole entry): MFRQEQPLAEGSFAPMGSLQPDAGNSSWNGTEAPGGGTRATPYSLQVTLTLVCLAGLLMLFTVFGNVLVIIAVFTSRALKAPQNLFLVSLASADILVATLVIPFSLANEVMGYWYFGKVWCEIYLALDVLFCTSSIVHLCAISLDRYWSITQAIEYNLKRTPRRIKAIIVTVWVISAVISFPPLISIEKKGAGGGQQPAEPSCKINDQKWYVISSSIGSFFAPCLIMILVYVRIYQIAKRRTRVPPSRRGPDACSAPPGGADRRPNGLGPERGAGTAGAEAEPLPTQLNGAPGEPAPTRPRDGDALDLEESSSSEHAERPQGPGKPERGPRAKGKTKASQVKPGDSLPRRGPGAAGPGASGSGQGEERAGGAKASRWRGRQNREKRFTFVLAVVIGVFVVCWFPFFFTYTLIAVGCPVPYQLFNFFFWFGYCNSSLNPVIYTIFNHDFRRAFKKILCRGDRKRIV
Summary of the method: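 Prostatic halves (12 mm) from male albino rat vas deferens, Krebs with propranolol 1 μM and cocaine 10 μM, 0.5–0.8 g tension, field-stimulated at 0.1 Hz, 3-ms pulses, 10-35 V. After ≥1 h equilibration, cumulative clonidine curves on twitch inhibition before and after 30 min antagonist. Dose ratios taken at 50% twitch inhibition; pA2 via Schild plot, slope constrained to -1.0.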

[3] = biological target: T2, Adrenergic receptor alpha-1 (Rattus norvegicus, UniProt P15823+P23944+P43140); test: Alpha-1 adrenergic receptor blocking activity against norepinephrine-induced contraction in epididymal portion of rat vas deferens; format: tissue-based
T2 sequence (P15823 whole entry): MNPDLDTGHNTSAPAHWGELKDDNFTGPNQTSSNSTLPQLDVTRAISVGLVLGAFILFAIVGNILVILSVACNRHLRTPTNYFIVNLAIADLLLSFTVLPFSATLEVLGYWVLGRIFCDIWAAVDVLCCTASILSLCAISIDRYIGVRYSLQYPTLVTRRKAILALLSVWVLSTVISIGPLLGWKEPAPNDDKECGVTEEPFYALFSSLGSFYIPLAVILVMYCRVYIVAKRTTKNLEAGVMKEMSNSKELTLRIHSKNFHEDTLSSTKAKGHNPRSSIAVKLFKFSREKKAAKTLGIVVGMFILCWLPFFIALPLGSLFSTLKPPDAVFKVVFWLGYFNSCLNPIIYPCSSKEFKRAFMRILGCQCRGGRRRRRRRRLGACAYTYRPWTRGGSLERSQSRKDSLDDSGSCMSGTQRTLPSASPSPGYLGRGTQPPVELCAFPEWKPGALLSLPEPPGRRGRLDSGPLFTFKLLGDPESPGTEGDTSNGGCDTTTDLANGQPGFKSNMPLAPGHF
T2 sequence (P23944 whole entry): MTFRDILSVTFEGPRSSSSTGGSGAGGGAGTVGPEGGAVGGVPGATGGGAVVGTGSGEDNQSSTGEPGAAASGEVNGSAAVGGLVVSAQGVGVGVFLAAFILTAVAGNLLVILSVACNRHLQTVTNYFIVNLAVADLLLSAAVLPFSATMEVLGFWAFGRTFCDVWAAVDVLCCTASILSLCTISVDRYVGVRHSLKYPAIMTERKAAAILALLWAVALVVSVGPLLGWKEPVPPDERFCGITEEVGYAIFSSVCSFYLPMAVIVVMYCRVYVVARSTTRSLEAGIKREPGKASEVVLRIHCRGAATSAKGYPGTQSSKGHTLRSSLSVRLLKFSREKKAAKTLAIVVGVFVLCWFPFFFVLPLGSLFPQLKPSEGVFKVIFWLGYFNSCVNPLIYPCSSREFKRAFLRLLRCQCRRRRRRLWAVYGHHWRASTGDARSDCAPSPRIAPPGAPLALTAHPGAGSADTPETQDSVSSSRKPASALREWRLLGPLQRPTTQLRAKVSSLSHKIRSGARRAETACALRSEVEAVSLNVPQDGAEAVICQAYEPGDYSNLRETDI
T2 sequence (P43140 whole entry): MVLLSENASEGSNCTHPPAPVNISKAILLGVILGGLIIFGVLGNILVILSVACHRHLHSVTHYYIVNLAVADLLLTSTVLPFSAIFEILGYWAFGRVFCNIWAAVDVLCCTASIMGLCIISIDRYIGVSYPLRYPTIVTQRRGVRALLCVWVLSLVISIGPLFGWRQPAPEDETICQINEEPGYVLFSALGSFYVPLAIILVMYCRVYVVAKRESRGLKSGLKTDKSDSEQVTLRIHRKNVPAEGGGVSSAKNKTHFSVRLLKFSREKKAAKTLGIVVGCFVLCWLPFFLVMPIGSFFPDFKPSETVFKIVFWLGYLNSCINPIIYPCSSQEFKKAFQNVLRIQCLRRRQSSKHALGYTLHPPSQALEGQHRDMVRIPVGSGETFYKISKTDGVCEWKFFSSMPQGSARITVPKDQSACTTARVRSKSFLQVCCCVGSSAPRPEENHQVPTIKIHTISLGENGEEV
Summary of the method: (§1)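 Epididymal halves (14 mm) of vas deferens from male albino rats (175-200 g), Krebs with propranolol 1 μM and cocaine 10 μM, 0.4 g tension. Equilibrated ≥1 h; cumulative norepinephrine curves, first discarded, second control, third after 30 min antagonist. Time-control tissues run in parallel. pA2 from Schild plots constrained to slope -1.0, each concentration tested five times.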

[4] = biological target: T2, Adrenergic receptor alpha-1; test: Alpha-1-Adrenoceptor blocking activity against norepinephrine-induced contraction in epididymal portion of rat vas deferens; format: functional, tissue-based; summary of the method: as §1

Row | SMILES | Selectivity [1] | pA2 [2] | pA2 [3] | pA2 [4]
1 | COc1cccc(OC)c1OCCNC[C@@H]1COc2ccccc2[C@H]1O | 17 | 6.09 | 7.33 | 
2 | COc1cccc(OC)c1OCCNC[C@@H]1COc2ccccc2C1 | 49 | 6.28 | 7.97 | 
3 | COc1cccc(OC)c1OCCNC[C@@H]1COc2ccccc2[C@@H]1O | 13 | 6.1 | 7.22 | 
4 | COc1cccc(OC)c1OCCNC[C@@H]1CSc2ccccc2C1=O | 229 | 6.53 | 8.89 | 
5 | COc1cccc(OC)c1OCCNC[C@@H]1C[S@@+]([O-])c2ccccc2O1 (relative stereo) | 30 | 6.24 | 7.71 | 
6 | COc1cccc(OC)c1OCCNCc1ccc2ccccc2c1 | 22 | 6.4 | 7.75 | 
7 | COc1cccc(OC)c1OCCNC[C@@H]1CCc2ccccc2O1 | 141 | 7.05 |  | 9.2
8 | COc1cccc(OC)c1OCCNC[C@@H]1CS(=O)(=O)c2ccccc2O1 | 6 | 5.8 |  | 6.6
9 | COc1cccc(OC)c1OCCNCC1COc2ccccc2O1 (stereo not given) | 407 | 6.63 | 9.24 | 
10 | COc1cccc(OC)c1OCCNC[C@@H]1COc2ccccc2S1 | 71 | 6.09 | 7.94 | 
11 | COc1cccc(OC)c1OCCNC[C@@H]1CSc2ccccc2O1 | 469 | 6.15 | 9.05 | 
12 | COc1cccc(OC)c1OCCNCc1cc2ccccc2[nH]1 | 4 | 6.04 |  | 6.6
13 | COc1cccc(OC)c1OCCNC[C@@H]1COc2ccccc2C1=O | 257 | 6.52 | 8.93 | 
14 | COc1cccc(OC)c1OCCNCc1cccc2ccccc12 | 8 | 6.41 | 7.33 | 
15 | COc1cccc(OC)c1OCCNC[C@@H]1C[S@+]([O-])c2ccccc2O1 (relative stereo) | 20 | 6.24 | 7.54 | 
